Measurements as given in ChEMBL document CHEMBL4732230, “Design, synthesis, and biological evaluation of 4-benzoylamino-1H-pyrazole-3-carboxamide derivatives as potent CDK2 inhibitors” (Eur J Med Chem, 2021).

Assays:
[1] = target: Cyclin-dependent kinase 1/cyclin B1 (Homo sapiens, UniProt P06493); format: protein-complex assay
CDK2/Cyclin A2 = CDK2/Cyclin A2 (Homo sapiens, UniProt P24941); assay: Inhibition of CDK2/cyclin A2 (unknown origin) using FAM-labeled peptide and ATP as substrate preincubated for 10 mins followed by substrate addition by mobility shift assay; format: protein-complex assay
A2058 = assay: Antiproliferative activity against human A2058 cells assessed as reduction in cell viability measured after 96 hrs by Celltiter-Glo luminescent assay; format: functional, cell-based; conditions: A2058, 96 h
Outline: (§1)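 Cells in DMEM (A2058, MRC5) or RPMI 1640 (MV4-11), each with 10% fetal bovine serum and 1% penicillin/streptomycin. Cells were plated in 96-well plates and exposed to serially concentrated compound for 96 h, with DMSO as control. Viability was read by CellTiter-Glo luminescence and IC50 derived.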

MV4-11 = assay: Antiproliferative activity against human MV4-11 cells assessed as reduction in cell viability measured after 96 hrs by Celltiter-Glo luminescent assay; format: functional, cell-based; conditions: MV4-11, 96 h
Outline: as §1

MRC5 = assay: Cytotoxicity against human MRC5 cells assessed as reduction in cell viability measured after 96 hrs by Celltiter-Glo luminescent assay; format: cell-based; conditions: MRC5, 96 h
Outline: as §1

[2] = Cytotoxicity against human LX2 cells assessed as inhibition of cell growth at 100 uM measured after 96 hrs by Celltiter-Glo luminescent assay; format: cell-based
Outline: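 LX2 cells grown in DMEM with 10% fetal bovine serum and 1% penicillin/streptomycin, plated in 96-well plates. They were treated with compound at […] or DMSO control for 96 h. Viability was read by CellTiter-Glo luminescence and expressed as percent inhibition.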

Chain of Cyclin-dependent kinase 1/cyclin B1 (P06493 whole entry): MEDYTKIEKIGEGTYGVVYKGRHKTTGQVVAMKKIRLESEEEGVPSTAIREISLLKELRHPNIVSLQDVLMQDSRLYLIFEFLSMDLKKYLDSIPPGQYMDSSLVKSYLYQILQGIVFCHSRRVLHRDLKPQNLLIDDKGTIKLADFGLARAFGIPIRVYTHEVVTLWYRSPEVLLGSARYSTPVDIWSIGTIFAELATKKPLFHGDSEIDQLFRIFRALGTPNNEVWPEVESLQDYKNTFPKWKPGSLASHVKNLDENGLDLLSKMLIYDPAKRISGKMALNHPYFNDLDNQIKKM
Chain of Cyclin-dependent kinase 1/cyclin B1 (P14635 whole entry, further chain): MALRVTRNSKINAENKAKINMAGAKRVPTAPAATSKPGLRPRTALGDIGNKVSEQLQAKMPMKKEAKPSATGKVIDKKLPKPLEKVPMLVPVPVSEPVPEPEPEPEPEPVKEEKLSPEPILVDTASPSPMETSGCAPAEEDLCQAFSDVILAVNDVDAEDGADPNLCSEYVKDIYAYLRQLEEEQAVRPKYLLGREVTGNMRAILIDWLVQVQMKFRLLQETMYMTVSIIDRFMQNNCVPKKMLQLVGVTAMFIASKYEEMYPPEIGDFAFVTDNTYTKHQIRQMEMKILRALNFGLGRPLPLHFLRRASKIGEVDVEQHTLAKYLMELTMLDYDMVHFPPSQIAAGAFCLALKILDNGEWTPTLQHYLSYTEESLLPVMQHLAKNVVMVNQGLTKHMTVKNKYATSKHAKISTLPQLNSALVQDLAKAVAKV

Row | SMILES | IC50 [1] | IC50 (CDK2/Cyclin A2) | IC50 (MV4-11) | IC50 (A2058) | IC50 (MRC5) | inhibition at 96 h, 100 µM [2]
1 | O=C(Nc1ccc(F)cc1)c1n[nH]cc1NC(=O)c1c(F)ccc(-c2ccccc2)c1F | 432 nM | 86 nM |  | 2370 nM |  | 
2 | Nc1ccc(-c2ccc(F)c(C(=O)Nc3c[nH]nc3C(=O)Nc3ccc(F)cc3)c2F)cn1 | 1260 nM | 120 nM |  | 8540 nM |  | 
3 | CN1CCC(CNC(=O)c2cccc(-c3ccc(F)c(C(=O)Nc4c[nH]nc4C(=O)Nc4ccc(F)cc4)c3F)c2)CC1 | 743 nM | 82 nM |  | 3340 nM |  | 
4 | O=C(Nc1ccc(F)cc1)c1n[nH]cc1NC(=O)c1c(F)ccc(-c2cccnc2)c1F | 306 nM | 40 nM |  | 2940 nM |  | 
5 | O=C(NC1CCNCC1)c1n[nH]cc1NC(=O)c1c(Cl)cccc1Cl [AT-7519] |  |  | 391 nM |  | 425 nM | 39.4%
6 | O=C(Nc1ccc(F)cc1)c1n[nH]cc1NC(=O)c1c(F)ccc(-c2cccc(O)c2)c1F | 236 nM | 26 nM |  |  |  | 

More lines, main results first:

Row | IC50 [1] | IC50 (CDK2/Cyclin A2) | IC50 (MV4-11) | SMILES | IC50 (A2058) | IC50 (MRC5) | inhibition at 96 h, 100 µM [2]
7 | > 200000 nM | 543 nM |  | NS(=O)(=O)c1ccc(Nc2nc(-c3cccc(-c4ccccc4)c3)c3nc[nH]c3n2)cc1 | > 100000 nM |  | 
8 | 1850 nM | 164 nM |  | Cc1ccc(-c2ccc(F)c(C(=O)Nc3c[nH]nc3C(=O)Nc3ccc(F)cc3)c2F)cn1 |  |  | 
9 | 278 nM | 51 nM |  | O=C(Nc1ccc(F)cc1)c1n[nH]cc1NC(=O)c1c(F)ccc(-c2ccc(F)nc2)c1F | 6310 nM |  | 
